INS promoter inh: inhibitors of insulin promoter-driven GFP, primary screen, imaging, TRM-6 cells (human fetal islet line), eGFP reporter, cell count. inhibition, % at 2 µM. hit rate 0.9% among 130,000. reporter expression induced with tamoxifen;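 active means inhibition above the mean plus 3 SD, with well images judged a real hit on visual review, cut at about 60% in these data, passing the limit was not always enough; inconclusive means inhibition over the cutoff but images rejected on review; inactive means inhibition not above the cutoff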
ROMK primary: ROMK potassium channel modulators, primary screen, cell-based, thallium flux, MLSMR library | B-score at 10 µM | AID 1918, 2009 | hit rate 2% among 130,000 | ATP-sensitive inward rectifier potassium channel 1 (Homo sapiens), P48048 | Tet-inducible ROMK, thallium flux fluorescence; actives lie on both sides;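 active means signal ratio slope over the read window, or its plate-corrected B-score, at least 3 SD from the plate mean, either direction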;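 further: B-score of the F/F0 ratio slope over 7 to 12 s after thallium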
Target sequence (P48048 whole entry, looked up): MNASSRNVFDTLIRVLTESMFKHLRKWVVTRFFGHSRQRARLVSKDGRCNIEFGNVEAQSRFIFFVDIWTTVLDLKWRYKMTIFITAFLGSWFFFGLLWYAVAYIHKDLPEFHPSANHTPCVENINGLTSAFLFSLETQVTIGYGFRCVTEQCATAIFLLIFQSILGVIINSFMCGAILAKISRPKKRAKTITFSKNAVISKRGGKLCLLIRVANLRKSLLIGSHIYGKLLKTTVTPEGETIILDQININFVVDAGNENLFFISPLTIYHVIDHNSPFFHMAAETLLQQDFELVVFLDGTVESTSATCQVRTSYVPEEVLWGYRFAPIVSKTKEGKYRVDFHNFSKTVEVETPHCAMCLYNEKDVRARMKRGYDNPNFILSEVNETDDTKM
HSV replic up: enhancers of HSV replication in host cells, fold increase, host cell viability; maximum fold increase; HSV replication augmentation in cells; AID 1956, 2009; hit rate 0.005% among 220,000; in the data active means maximum fold increase above about 1.5; inconclusive means no clear call, values can overlap the other calls; tested in PC3 cells
MT stabilize HCS: microtubule stabilizers in HeLa cells, primary screen, imaging, high-content imaging. HeLa tubulin immunostaining HCS, 24 h; share of cells brighter than vehicle mean+2SD. % tubulin-high responders, % at 10 µM. hit rate 0.83% among 200,000. AID 2205, 2009;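 active means plate Z-score above 3 for both tubulin-high and condensed-nucleus cell shares, with cell loss under 80%, at 10 µM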;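 further: anti alpha tubulin signal scored within the nucleus-defined area of each cell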
bCat nuc transl: modulators of beta-catenin nuclear translocation, primary screen, imaging, HeLa cells, immunofluorescence, high-content; nuclear translocation activity, % at 5 µM; hit rate 0.3% among 190,000;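 active means nuclear translocation activity above 50% at 5 µM, with a well cell count of 50 or more; inconclusive means wells under 50 cells across six images, flagged as toxic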;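 further: per-cell ratio of nuclear to cytoplasmic median beta-catenin stain intensity; plate controls were DMSO negative control for no effect and GSK-3 inhibitor IX positive control for full effect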
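test system = HeLa cells, endogenous beta-catenin | dosing = single 5 µM dose plus 0.02–20 µM confirmation series | times = compound treatment 24 h, 37°C, 5% CO2 | technique = beta-catenin immunofluorescence imaging with DAPI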
ROMK retest: ROMK channel modulator hit retest, confirmation, cell-based, thallium flux, duplicate, resupplied hits; AID 1917, 2009; shares compounds with ROMK primary; fluorescence ratio; hits give low values; hit rate 54% among 3,000; normalized thallium flux (F/F0 slope) at 10 µM;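 active means Flux at 10 µM at least 3 SD below or above vehicle control mean in one or both replicates; inconclusive means no clear call, values can overlap the other calls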
The depositor's hits bear a star; i = inactive; u = inconclusive; x = no result shown. In the library only some 2.4% were active in any assay of this set; here they are far more common.

SMILES	INS promoter inh	ROMK primary	HSV replic up	MT stabilize HCS	bCat nuc transl	ROMK retest
O=C(NCc1ccco1)C1CC(c2ccc(Cl)cc2)=NO1 (stereo unspecified)	x	4.6*	i	1	2	0.093
CCOC(=O)C(=O)N1c2ccccc2C(N(C(=O)C(=O)OCC)c2ccccc2)CC1C (stereo unspecified)	x	-0.15	i	x	0	x
Fc1ccc(/C=N/n2c(-c3cccs3)n[nH]c2=S)cc1	-13	x	i	1	-1	x
CCn1cc(C(=O)OCC(=O)N(C)Cc2ccccc2)c(=O)c2ccc(C)nc21	x	2.9*	i	3	x	0.078
CC1CCCC(n2c(=S)[nH]c3ccccc3c2=O)C1C (stereo unspecified)	7	x	i	2	-3	x
O=C(NCc1ccco1)c1ccccc1-c1ccc(C(F)(F)F)cc1	-29	x	i	6	0	x
O=C(O)c1cccc(Oc2ccc([N+](=O)[O-])cc2)c1	5	0.62	i	2	-1	x
CCCSc1nnc(NC(=O)Nc2ccc(F)cc2)s1	x	-2	i	5	0	0.062*
NC1=NC2=C(CCCC2)C2(CCCCC2)S1	x	-3.1*	i	8	-3	0.064*
COc1cc(C(=O)N/N=C/c2cc([N+](=O)[O-])cs2)cc(OC)c1OC	-375	4.1*	x	20*	29	0.088
COC(=O)c1cc([N+](=O)[O-])c(-n2cncn2)c([N+](=O)[O-])c1	x	-7.8*	i	2	-1	0.043*
COc1ccccc1OCC(=O)Nc1cccc(-c2nnc(-c3ccco3)o2)c1	-29	x	i	1	-3	0.063*
Clc1ccccc1/C=C/C=N/Nc1nc(N2CCOCC2)nc(N2CCOCC2)n1	x	x	i	5	-2	x
CCN(Cc1ccccc1)S(=O)(=O)c1ccc(C(=O)N2CCN(c3nc4ccccc4s3)CC2)cc1	31	-0.21	i	3	2	x
COc1ccc(C=O)cc1Cn1ccnc1C	x	-7.2*	i	1	1	0.079
O=C(NNC(=S)Nc1ccc(F)c(Cl)c1)c1ccccc1Br	x	0.25	i	6	-6	x
CCOC(=O)N1CCN(C(=S)Nc2cccc(C)c2)CC1	41	x	i	3	0	x
CN(C(=O)COC(=O)COc1ccc(Cl)cc1)C1CCCCC1	-31	x	i	3	-6	0.074
Cc1ccc(C(C[N+](=O)[O-])n2nc(C)cc2C)cc1 (stereo unspecified)	18	-2.4	i	4	-2	0.059*
CN(C)c1ccc(/C=C2\CCC/C(=C\c3ccccc3)C2=O)cc1	-120	x	u	9.3*	4	u
Cc1ccc(CNC(=O)c2ccc(N3CCCC3=O)cc2)cc1	13	x	i	1	3	x
Cc1ccc(CCN2C(=O)CCC2(C)C(=O)NC2CCCC2)cc1 (stereo unspecified)	-15	1	x	4	1	0.072
CCNC(=O)COC(=O)c1cccc(Br)c1	x	x	i	x	0	x
O=C(NCCN1C(=O)CSC1=O)C1CC(=O)N(c2ccccc2)C1 (stereo unspecified)	0	0.91*	i	3	x	0.081
Cc1onc(-c2ccccc2)c1C(=O)Nc1sc2c(c1C(N)=O)CCC2	x	x	i	12	-2	x
SMILES	INS promoter inh	ROMK primary	HSV replic up	MT stabilize HCS	bCat nuc transl	ROMK retest
COC(=O)C(=C/C=C/N1CCOCC1)C(=O)OC	x	x	i	x	2	x
COc1ccc(OC)c(-c2cc(C(=O)Nc3c(C)nn(Cc4ccc(Cl)cc4)c3C)no2)c1	-30	-2.6*	x	5	0	0.065*
COc1ccc(CN(C2CCCCC2C)S(=O)(=O)c2ccc(S(=O)(=O)N(C)C)cc2)cc1OC (stereo unspecified)	-24	x	i	2	0	0.077
N#CCCN(CCC#N)S(=O)(=O)c1ccc(C(=O)Nc2nc(-c3ccccc3)c(C(=O)c3ccccc3)s2)cc1	x	x	i	x	-3	x
O=C1COc2ccc(C(=O)COC(=O)CNC(=O)C3CCCCC3)cc2N1	-13	-0.44	i	3	0	x
O=c1[nH]sc2ccccc12	-55	-4.5*	i	2	5	0.052*
Cc1noc(-c2ccc(C(F)(F)F)cc2)c1NC(=O)Nc1ccc(Cl)cc1	x	1.3	i	x	-1	x
CCOc1ccccc1NC(=O)CNS(=O)(=O)c1ccc2nc(C)sc2c1	-43	0.26	i	4	0	x
N#CC1=C(N)Oc2cc3ccccc3cc2C1c1cccs1 (stereo unspecified)	-35	x	i	9	-1	x
C(#CCN1CCC(Cc2ccccc2)CC1)COCCOCc1ccccc1	-13	-3*	i	2	0	0.063*
N#C/C(=C\c1ccc(N2CCOCC2)o1)C(=O)NCC1CCCO1 (stereo unspecified)	x	-4.2*	u	4	1	0.038*
CCC1Oc2ccc(C)cc2N(CC(=O)NCCN2CCCCCC2)C1=O (stereo unspecified)	x	-0.62	i	5	-2	x
COc1cccc(/C=C2\SC(=S)N(NC(=O)c3ccncc3)C2=O)c1	29	x	i	3	0	x
Cn1c(C(=O)N2CCCC(C(=O)c3ccc(C(F)(F)F)cc3)C2)cc(=O)n(C)c1=O (stereo unspecified)	13	-0.067	i	3	0	x
CCn1c(=O)c2c3c(sc2n2c(=S)[nH]nc12)CCC3	-20	2.3*	i	1	x	0.079
COc1cccc(NC(=O)N2CCN(c3nc(-c4cccc(OC)c4)cs3)CC2)c1	x	x	i	x	1	0.068*
N#C/C(=C\c1cccnc1)C(=O)Nc1cccc2ccccc12	-15	-2.4*	i	6	-1	0.046*
Cc1ccnc(NS(=O)(=O)c2ccc(NC(=O)CN3C(=O)CCC3=O)cc2)n1	29	2.6*	i	3	-1	0.082
COc1ccc(N2C(=O)CC2(/C=C/c2ccccc2OC)C(=O)NC2CCCC2)cc1 (stereo unspecified)	-281	-4.7*	i	6	3	0.054*
CCOC(=O)c1c(NC(=O)c2ccco2)sc2c1CCCC2	x	-0.13	i	2	-2	x
O=C(CSc1ncn[nH]1)NC12CC3CC(CC(C3)C1)C2	18	3*	i	1	1	0.075
COc1ccc(OC)c(NS(=O)(=O)c2ccc(SC)cc2)c1	59	x	i	25	1	x
O=C(N/N=C/c1ccc2c(c1)OCO2)c1ccc(Br)o1	x	x	i	5	1	x
O=C(Nc1ncc([N+](=O)[O-])s1)c1cccc([N+](=O)[O-])c1	x	x	i	x	-1	x
COc1cc(/C=C2\SC(c3ccccc3)=NC2=O)cc(Cl)c1O	x	3.2*	i	3	1	0.066*

Screens deposited in PubChem by several laboratories.
